Where a SMILES comes first, the peptide text is derived from it. Bridges are numbered along the chain shown (N, C = ends). [ ]: non-standard residue; d: D form. 2Nal = N[C@@H](Cc1ccc2ccccc2c1)C(=O)O; Dmt = Cc1cc(O)cc(C)c1C[C@H](N)C(=O)O; dOrn = NCCC[C@@H](N)C(=O)O
How the values were obtained:
[1] = molecular target: Mu-type opioid receptor (Rattus norvegicus, UniProt P33535); experiment: Binding affinity was determined by displacement of [3H]- DAMGO at Opioid receptor mu 1 in rat brain membrane homogenates; type: cell membranes
Sequence of Mu-type opioid receptor (P33535 whole entry, looked up): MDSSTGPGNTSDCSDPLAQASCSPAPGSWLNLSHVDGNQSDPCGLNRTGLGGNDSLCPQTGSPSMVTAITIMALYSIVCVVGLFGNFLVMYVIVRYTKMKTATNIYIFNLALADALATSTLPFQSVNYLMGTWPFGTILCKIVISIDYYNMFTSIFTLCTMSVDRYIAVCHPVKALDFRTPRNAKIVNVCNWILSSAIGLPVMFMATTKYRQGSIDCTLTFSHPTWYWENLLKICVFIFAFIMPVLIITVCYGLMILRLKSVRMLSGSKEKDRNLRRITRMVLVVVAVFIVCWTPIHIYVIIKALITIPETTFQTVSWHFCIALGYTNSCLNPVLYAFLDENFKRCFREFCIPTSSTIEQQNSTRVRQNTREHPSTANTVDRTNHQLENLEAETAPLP
In short: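 Rat brain membranes, [3H]DAMGO at 0.72 nM, 2 h at 25 °C. Enzyme inhibitor cocktail in buffer (bestatin 100 µM, captopril 1.0 µM, thiorphan 1.0 µM, Leu-Leu 100 µM). IC50 from log dose-displacement curves. Ki by Cheng-Prusoff using Kd 1.3 nM. Mean of three to six determinations ± SEM.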

[2] = molecular target: Delta-type opioid receptor (Rattus norvegicus, UniProt P33533); experiment: Binding affinity was determined by displacement of [3H]- DSLET at Opioid receptor delta 1 in rat brain membrane homogenates; type: cell membranes
Sequence of Delta-type opioid receptor (P33533 whole entry, looked up): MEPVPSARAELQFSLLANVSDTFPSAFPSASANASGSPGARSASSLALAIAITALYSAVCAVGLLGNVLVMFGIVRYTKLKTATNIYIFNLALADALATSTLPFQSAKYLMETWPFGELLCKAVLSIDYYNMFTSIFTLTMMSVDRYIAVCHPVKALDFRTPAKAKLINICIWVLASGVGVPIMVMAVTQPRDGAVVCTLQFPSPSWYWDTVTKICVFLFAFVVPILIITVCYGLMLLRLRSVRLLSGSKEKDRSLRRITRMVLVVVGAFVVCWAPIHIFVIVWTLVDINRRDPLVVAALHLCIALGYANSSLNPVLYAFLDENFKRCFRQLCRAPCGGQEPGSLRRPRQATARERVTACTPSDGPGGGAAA
In short: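 Rat brain membranes, [3H]DSLET at 0.78 nM, 2 h at 25 °C, with a peptidase inhibitor cocktail in buffer. Poorly soluble peptides dissolved in DMSO, diluted in buffer, filtered, and concentration set by optical density. IC50 from log dose-displacement curves. Ki by Cheng-Prusoff with Kd 2.6 nM. Mean of three to six determinations ± SEM.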

[3] = species on record: Mus musculus; experiment: Antagonist activity was determined against the selective delta -agonist DPDPE in the MVD (mouse vas deferens) assay; type: functional
In short: (§1)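 Mouse vas deferens, electrically evoked contractions. DPDPE IC50 measured with and without a fixed antagonist concentration (50 to 4000 nM). Ke = a/(DR − 1), where DR is the ratio of agonist IC50 values. Mean of three to six determinations ± SEM.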

[4] = species on record: Cavia porcellus; experiment: (§2) Antagonist activity was determined against the selective delta -agonist TAPP in the GPI (guinea pig ileum) assay; type: functional, organism-based
In short: (§3)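 Guinea pig ileum, electrically evoked contractions. µ-Agonist TAPP IC50 measured with and without antagonist at a fixed 500 nM. Ke = a/(DR − 1) from the IC50 ratio. Mean of three to six determinations ± SEM.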

[5] = species on record: Cavia porcellus; experiment: as §2; type: functional; in short: as §3
[6] = species on record: Mus musculus; experiment: Antagonist activity was determined against the selective delta -agonist DPDPE by inhibition of electrically evoked contractions of the mouse vas deferens; type: functional; in short: as §1

Structure (SMILES) | Ki [1] [µM] | Ki [2] [µM] | Ke [3] [nM] | IC50 [4] [µM] | Ke [5] [nM] | Ke [6] [nM]
C[C@@H](O)[C@@H]1NC(=O)[C@H](Cc2ccc(O)cc2)NC(=O)[C@@H](Cc2c[nH]c3ccccc23)NC(=O)[C@H](Cc2cccc3ccccc23)NC(=O)[C@@H]2CCCN2C(=O)[C@H](Cc2ccccc2)NC1=O | > 10 | 0.152 | 128 | – | – | –
C[C@@H](O)[C@@H]1NC(=O)[C@H](Cc2ccc(O)cc2)NC(=O)[C@@H](Cc2c[nH]c3ccccc23)NC(=O)[C@H](Cc2ccc3ccccc3c2)NC(=O)[C@@H]2CCCN2C(=O)[C@H](Cc2ccccc2)NC1=O | > 10 | 1.07 | 2460 | – | – | –
Cc1cc(O)cc(C)c1C[C@H](N)C(=O)N[C@@H]1CCCNC(=O)CNC(=O)[C@H]2CCCN2C(=O)[C@H](Cc2ccc3ccccc3c2)NC1=O (H-[Dmt][dOrn][2Nal][dP]G; lactam 2-C) | 0.000476 | 0.000467 | 2.13 | 0.00788 | – | –
C[C@@H](O)[C@@H]1NC(=O)[C@H](CC2CCCCC2)NC(=O)[C@@H](Cc2c[nH]c3ccccc23)NC(=O)[C@H](Cc2ccccc2)NC(=O)[C@@H]2CCCN2C(=O)[C@H](Cc2ccccc2)NC1=O | > 10 | 0.486 | 202 | – | – | –
Cc1cc(O)cc(C)c1C[C@H](NC=O)C(=O)N[C@@H]1CCCNC(=O)CNC(=O)[C@H]2CCCN2C(=O)[C@H](Cc2ccc3ccccc3c2)NC1=O | 0.218 | 0.0328 | 16.3 | – | 216 | –
C[C@@H](O)[C@@H]1NC(=O)[C@H](Cc2ccc(O)cc2)NC(=O)[C@@H](Cc2c[nH]c3ccccc23)NC(=O)[C@H](Cc2ccccc2)NC(=O)[C@@H]2CCCN2C(=O)[C@H](Cc2ccccc2)NC1=O (cyclo(FPF[dW]YT)) | > 10 | 0.759 | – | – | – | 238
Cc1cc(O)cc(C)c1CCC(=O)N[C@@H]1CCCNC(=O)CNC(=O)[C@H]2CCCN2C(=O)[C@H](Cc2ccc3ccccc3c2)NC1=O | 0.45 | 0.109 | 121 | – | 237 | –
